# From ChEMBL document CHEMBL5634186, “Structure-Activity Relationship Study of Biselyngbyolide B Reveals Mitochondrial Fission-Induced Cytotoxicity in Cancer” (ACS Med Chem Lett, 2024)
# Active and inactive are the calls of the source. The rule behind the calls is not given here.
# Tests used:
# HCT-116 [1] = assay: Induction of apoptosis in human HCT-116 cells assessed as decrease in cleavage of PARP at 1 uM pretreated with NAC for 1 hr followed by compound addition and measured after 16 hrs by immunoblotting analysis; assay type: functional, cell-based
# Outline: (§1)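 HCT116 cells pretreated 1 h with 5 mM NAC, then 1 μM compound 16 h; immunoblot for cleaved caspase 3 and PARP1, β-actin loading control.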
# HCT-116 [2] = assay: Induction of mitochondrial fission in human HCT-116 cells assessed as increase in DRP1 phosphorylation at S616 after 8 to 24 hrs by immunoblotting analysis; assay type: functional, cell-based; details: dose 0.5-1 µM, time 8-24 hrs
# Outline: (§2)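 Immunoblot in HCT116 cells: p-DRP1 S616, p-DRP1 S637, DRP1, Mitofusin1, Mitofusin2 and MFF over time (0, 8, 16, 24 h); p-DRP1 S616, S637, DRP1, Mitofusin1 and OPA at 0.5 and 1 μM. β-Actin loading control.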
# HCT-116 [3] = assay: Induction of ROS generation in mitochondria of human HCT-116 cells at 1 uM preincubated with MitoTEMPO for 1 hr followed by compound addition and measured after 16 hrs by MitoSOX Red staining based confocal microscope analysis; assay type: functional, cell-based
# Outline: (§3)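 HCT116 cells pretreated 1 h with 10 μM MitoTEMPO, then compound 1 μM for 16 h. Mitochondrial superoxide by MitoSOX Red confocal imaging, intensity quantified; cytotoxicity by LIVE/DEAD kit (Calcein-AM live, EthD-1 dead), percentage dead cells quantified.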
# HCT-116 [4] = assay: Anticancer activity against human HCT-116 cells assessed as inhibition of cell viability incubated for 16 hrs by MTT assay; assay type: functional, cell-based; details: HCT-116, 16 h
# HCT-116 [5] = assay: Induction of mitochondrial fusion in human HCT-116 cells assessed as change in OPA1 level at 0.5 to 1 uM incubated for 8 to 24 hrs by immunoblotting analysis; assay type: functional, cell-based; details: dose 0.5-1 µM, time 8-24 hrs; outline: as §2
# HCT-116 [6] = assay: Induction of ROS generation in human HCT-116 cells at 1 uM preincubated for 16 hrs followed by Mdivi1 addition for 8 hrs by CellROX Red staining based confocal microscopy analysis; assay type: functional, cell-based
# HCT-116 [7] = assay: Induction of ROS generation in mitochondria of human HCT-116 cells assessed as number of dead cells at 1 uM preincubated with MitoTEMPO for 1 hr followed by compound addition and measured after 16 hrs by Calcein-AM/EthD-1 staining based confocal microscope analysis; assay type: functional, cell-based; outline: as §3
# HCT-116 [8] = assay: Induction of apoptosis in human HCT-116 cells assessed as number of dead cells at 1 uM preincubated for 16 hrs followed by Mdivi1 addition and measured after 8 hrs by Calcein-AM/EthD-1 staining based confocal microscope analysis; assay type: functional, cell-based
# Outline: (§4)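 HCT116 cells treated 1 μM for 16 h; DRP1 inhibited with 25 μM Mdivi-1 for 8 h. Staining 30 min with CellROX Red FM, MitoTracker Deep Red FM and LIVE/DEAD reagents; confocal imaging; mean fluorescence intensity from five fields.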
# HCT-116 [9] = assay: Induction of mitochondrial fission in human HCT-116 cells assessed as increase in DRP1 phosphorylation at S616 at 1 uM preincubated with NAC for 1 hr followed by compound addition and measured after 16 hrs by immunoblotting analysis; assay type: functional, cell-based
# Outline: (§5)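 Immunoblot of p-DRP1 S616 and p-DRP1 S637 in HCT116 cells pretreated 1 h with or without 5 mM NAC, then 1 μM compound 16 h.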
# HCT-116 [10] = assay: Induction of ROS generation in human HCT-116 cells incubated for 16 hrs by CellROX Red staining based confocal microscope analysis; assay type: functional, cell-based; details: dose 0.5-1 µM
# Outline: (§6)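 HCT116 cells treated 16 h with compound (0.5 or 1 μM where dosed); stained 30 min with MitoTracker Deep Red FM (membrane potential) or CellROX Red FM (ROS); confocal imaging; mean fluorescence intensity quantified from five fields.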
# HCT-116 [11] = assay: Induction of ROS production in human HCT-116 cells assessed as deterioration of mitochondrial length and area at 1 uM incubated for 16 hrs in presence of CellLight Mitochondria-GFP by confocal microscopy analysis; assay type: functional, cell-based
# Outline: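 HCT116 cells transfected with CellLight Mitochondria-GFP, treated 1 μM for 16 h; confocal images quantified for mitochondrial length and area.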
# HCT-116 [12] = assay: Induction of apoptosis in human HCT-116 cells assessed as increase in JNK phosphorylation at 1 uM incubated for 16 hrs by immunoblotting analysis; assay type: functional, cell-based
# Outline: (§7)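 Immunoblot of p-JNK, JNK, p-p38 and p38 in HCT116 cells after 1 μM compound for 16 h; β-actin loading control.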
# HCT-116 [13] = assay: Induction of apoptosis in human HCT-116 cells assessed as decrease in cleavage of PARP at 1 uM preincubated for 16 hrs followed by Mdivi1 addition and measured after 8 hrs by immunoblotting analysis; assay type: functional, cell-based
# Outline: (§8)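 HCT116 cells treated 1 μM for 16 h, post-treated with 25 μM Mdivi-1 for 8 h; immunoblot for cleaved caspase 3 and PARP1, β-actin loading control.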
# HCT-116 [14] = assay: Induction of mitochondrial fission in human HCT-116 cells assessed as decrease in DRP1 phosphorylation at S637 at 0.5 to 1 uM by immunoblotting analysis; assay type: functional, cell-based; details: dose 0.5-1 µM, time 8-24 hrs, TDE = time-dependent effect; outline: as §2
# HCT-116 [15] = assay: Induction of mitochondrial fission in human HCT-116 cells assessed as decrease in DRP1 phosphorylation at S637 at 1 uM preincubated with NAC for 1 hr followed by compound addition and measured after 16 hrs by immunoblotting analysis; assay type: functional, cell-based; outline: as §5
# HCT-116 [16] = assay: Induction of mitochondrial membrane potential loss in human HCT-116 cells incubated for 16 hrs by mitotracker red staining based confocal microscope analysis; assay type: functional, cell-based; details: dose 0.5-1 µM; outline: as §6
# HCT-116 [17] = assay: Induction of ROS production in human HCT-116 cells assessed as altered mitochondrial architecture at 1 uM pretreated with NAC for 1 hr followed by compound addition and measured after 16 hrs by MitoTracker Deep Red staining based confocal microscopy analysis; assay type: functional, cell-based
# Outline: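 HCT116 cells pretreated 1 h with or without 5 mM NAC, then 1 μM compound 16 h; MitoTracker Deep Red FM staining 30 min; confocal imaging of mitochondrial morphology with quantification.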
# HCT-116 [18] = assay: Induction of apoptosis in human HCT-116 cells assessed as increase in p-38 phosphorylation at 1 uM preincubated with selonsertib for 1 hr followed by compound addition and measured after 16 hrs by immunoblotting analysis; assay type: functional, cell-based
# Outline: (§9)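 Immunoblot of p-JNK, p-p38 and p38 in HCT116 cells pretreated 1 h with or without 50 μM selonsertib before compound treatment; β-actin loading control.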
# HCT-116 [19] = assay: Induction of apoptosis in human HCT-116 cells assessed as increase in p-38 phosphorylation at 1 uM incubated for 16 hrs by immunoblotting analysis; assay type: functional, cell-based; outline: as §7
# HCT-116 [20] = assay: Induction of mitochondrial membrane potential loss in human HCT-116 cells at 1 uM preincubated for 16 hrs followed by Mdivi1 addition and measured after 8 hrs by MitoTracker Deep Red staining based confocal microscopy analysis; assay type: functional, cell-based; outline: as §4
# HCT-116 [21] = assay: Induction of apoptosis in human HCT-116 cells assessed as increase in JNK1 phosphorylation at 1 uM preincubated with selonsertib for 1 hr followed by compound addition and measured after 16 hrs by immunoblotting analysis; assay type: functional, cell-based; outline: as §9
# HCT-116 [22] = assay: Induction of mitochondrial fission in human HCT-116 cells assessed as increase in DRP1 phosphorylation at S616 at 0.5 to 1 uM by immunoblotting analysis; assay type: functional, cell-based; details: dose 0.5-1 µM, time 8-24 hrs, TDE = time-dependent effect; outline: as §2
# HCT-116 [23] = assay: Induction of apoptosis in human HCT-116 cells assessed as decrease in cleavage of caspase 3 at 1 uM preincubated for 16 hrs followed by Mdivi1 addition and measured after 8 hrs by immunoblotting analysis; assay type: functional, cell-based; outline: as §8
# HCT-116 [24] = assay: Induction of mitochondrial fission in human HCT-116 cells assessed as decrease in DRP1 phosphorylation at S637 after 8 to 24 hrs by immunoblotting analysis; assay type: functional, cell-based; details: dose 0.5-1 µM, time 8-24 hrs; outline: as §2
# HCT-116 [25] = assay: Induction of ROS generation in mitochondria of human HCT-116 cells transfected with mito-GFP at 1 uM incubated for 16 hrs by CellROX Red staining based confocal microscope analysis; assay type: functional, cell-based
# Outline: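 HCT116 cells transfected with CellLight Mitochondria-GFP, treated 1 μM for 16 h, stained with CellROX Red FM 30 min; confocal imaging; colocalization of GFP and CellROX Red intensities quantified.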
# HCT-116 [26] = assay: Induction of mitochondrial fusion in human HCT-116 cells assessed as change in Mitofusin level at 0.5 to 1 uM incubated for 8 to 24 hrs by immunoblotting analysis; assay type: functional, cell-based; details: dose 0.5-1 µM, time 8-24 hrs; outline: as §2
# HCT-116 [27] = assay: Induction of apoptosis in human HCT-116 cells assessed as decrease in cleavage of caspase 3 at 1 uM pretreated with NAC for 1 hr followed by compound addition and measured after 16 hrs by immunoblotting analysis; assay type: functional, cell-based; outline: as §1
# [28] = Cytotoxicity against HEK293 cells assessed as reduction in cell viability incubated for 16 hrs by MTT assay; assay type: toxicity, cell-based; details: human
# HCT-116 [29] = assay: Induction of mitochondrial fission in human HCT-116 cells assessed as appearance of mitochondrial puncta at 1 uM incubated for 14 hrs by Mitotracker Red staining based time-lapse microscopy analysis; assay type: functional, cell-based
# Outline: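 Time-lapse microscopy with MitoTracker Red over 14 h of treatment in HCT116 cells; size of mitochondrial puncta measured as fission read-out.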
# HCT-116 [30] = assay: Induction of mitochondrial fusion in human HCT-116 cells assessed as change in MFF level at 0.5 to 1 uM incubated for 8 to 24 hrs by immunoblotting analysis; assay type: functional, cell-based; details: dose 0.5-1 µM, time 8-24 hrs; outline: as §2
# HCT-116 [31] = assay: Induction of apoptosis in human HCT-116 cells assessed as number of dead cells at 1 uM preincubated with selonsertib for 1 hr followed by compound addition and measured after 16 hrs by Calcein-AM/EthD-1 staining based confocal microscope analysis; assay type: functional, cell-based
# HCT-116 [32] = assay: Induction of apoptosis in human HCT-116 cells assessed as increase in JNK1 phosphorylation at 1 uM preincubated with NAC for 1 hr followed by compound addition and measured after 16 hrs by immunoblotting analysis; assay type: functional, cell-based
# Outline: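 Immunoblot of p-JNK and JNK in HCT116 cells pretreated 1 h with or without 5 mM NAC before compound treatment; β-actin loading control.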
# HCT-116 [33] = assay: Induction of ROS generation in human HCT-116 cells at 0.5 to 1 uM incubated for 16 hrs by CellROX Red staining based confocal microscope analysis; assay type: functional, cell-based; details: dose 0.5-1 µM; outline: as §6
# HCT-116 [34] = assay: Induction of mitochondrial fission in human HCT-116 cells assessed as increase in DRP1 phosphorylation at S616 at 0.5 to 1 uM incubated for 8 to 24 hrs by immunoblotting analysis; assay type: functional, cell-based; details: dose 0.5-1 µM, time 8-24 hrs; outline: as §2
# HCT-116 [35] = assay: Induction of mitochondrial fission in human HCT-116 cells assessed as decrease in DRP1 phosphorylation at S637 at 0.5 to 1 uM incubated for 8 to 24 hrs by immunoblotting analysis; assay type: functional, cell-based; details: dose 0.5-1 µM, time 8-24 hrs; outline: as §2
# HCT-116 [36] = assay: Induction of mitochondrial membrane potential loss in human HCT-116 cells at 0.5 to 1 uM incubated for 16 hrs by mitotracker red staining based confocal microscope analysis; assay type: functional, cell-based; details: dose 0.5-1 µM; outline: as §6
compound,measurement,setting,value
C/C=C/C/C(C)=C\[C@H]1C/C=C/C=C/C[C@H](C)/C=C(\C)[C@@H](OC)CCC[C@@H](O)CC(=O)O1,Activity,HCT-116 [1],Active
same,Activity,HCT-116 [2],Dose-Dependent Effect
same,Activity,HCT-116 [3],inactive
same,IC50,HCT-116 [4],0.1 µM
same,Activity,HCT-116 [5],inactive
same,Activity,HCT-116 [6],inactive
same,Activity,HCT-116 [7],inactive
same,Activity,HCT-116 [8],inactive
same,Activity,HCT-116 [9],inactive
same,Activity,HCT-116 [10],Dose-Dependent Effect
same,Activity,HCT-116 [11],Active
same,Activity,HCT-116 [12],Active
same,Activity,HCT-116 [13],inactive
same,Activity,HCT-116 [14],Tde
same,Activity,HCT-116 [15],inactive
same,Activity,HCT-116 [16],Dose-Dependent Effect
same,Activity,HCT-116 [17],inactive
same,Activity,HCT-116 [18],inactive
same,Activity,HCT-116 [19],Active
same,Activity,HCT-116 [20],inactive
same,Activity,HCT-116 [21],inactive
same,Activity,HCT-116 [22],Tde
same,Activity,HCT-116 [23],inactive
same,Activity,HCT-116 [24],Dose-Dependent Effect
same,Activity,HCT-116 [25],Active
same,Activity,HCT-116 [26],inactive
same,Activity,HCT-116 [27],Active
same,IC50 at 16 h,[28],23.7 µM
same,Activity,HCT-116 [29],Active
same,Activity,HCT-116 [30],inactive
same,Activity,HCT-116 [31],inactive
same,Activity,HCT-116 [32],inactive
CO[C@H]1C/C=C/[C@@H](O)CC(=O)O[C@@H](c2ccc(C)cc2)C/C=C/C=C/C[C@H](C)/C=C/1C,IC50,HCT-116 [4],7.8 µM
same,IC50 at 16 h,[28],16.5 µM
CCCCC[C@@H]1C/C=C/C=C/C[C@H](C)/C=C(\C)[C@@H](OC)C/C=C/[C@@H](O)CC(=O)O1,Activity,HCT-116 [33],inactive
same,IC50,HCT-116 [4],23 µM
same,Activity,HCT-116 [11],Active
same,Activity,HCT-116 [34],Active
same,Activity,HCT-116 [35],inactive
same,IC50 at 16 h,[28],20.2 µM
same,Activity,HCT-116 [36],inactive
